Source: PubChem BioAssay (several laboratories)
Sampled rows, rich in hits. Any-hit rate of the full collection: about 2.4%.
aDG glyco up – activators of alpha-DG glycosylation, primary screen, uHTS, Pro5-aDG cells, AlphaScreen; alpha-DG glycosylation AlphaScreen (IIH6); 0% Pro5, 100% B10-LARGE cell signal; activation, % at 10 µM; 0.22% of 360,000 active;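 active = activation of at least 8% versus controls, or a plate z-score of at least 8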;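 also: Pro5 are CHO cells carrying HIG-tagged alpha-DG that lacks glycosylation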
697 NFkB inh – inhibitors of PMA/ionomycin-induced NF-kB reporter, 697 cells, primary screen, B-cell NF-kB inhibitor project, cell-based, luminescence, uHTS. 697 B-cell NF-kB luciferase reporter, 16 h. 0.33% of 330,000 active. inhibition, % at 4 µM. AID 435022, 2010; in the data active = inhibition above about 35%
MPTP block – mitochondrial permeability transition pore inhibitors, primary screen, biochemical, isolated mouse mitochondria, absorbance; inhibition, % at 10 µM; 1.4% of 360,000 active; Ca2+ swelling absorbance, 30 min; AID 602449, 2012;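 active = inhibition of 50% or more, scaled per plate between neutral and stimulator controls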;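 also: 0% = DMSO wells given calcium and 100% = 1 mM EGTA wells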
NR2E3 ag-1 – inhibitors of NR2E3-RetCOR corepressor binding, primary screen, NR2E3 agonist project, biochemical, TR-FRET, GST-NR2E3, biotin-RetCOR | 1536-well | Photoreceptor-specific nuclear receptor (Homo sapiens), Q9Y5X4 | AID 2300, 2010 | inhibition of corepressor binding, % at 4.78 µM | 0.12% of 320,000 active;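 active = percent inhibition above the cutoff of mean plus 3 SD of all tested compounds, set per screening campaign, cut at about 20% in these data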;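 also: 0% = DMSO wells and 100% = biotin wells as full block of FRET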
Target sequence (Q9Y5X4 whole entry, looked up): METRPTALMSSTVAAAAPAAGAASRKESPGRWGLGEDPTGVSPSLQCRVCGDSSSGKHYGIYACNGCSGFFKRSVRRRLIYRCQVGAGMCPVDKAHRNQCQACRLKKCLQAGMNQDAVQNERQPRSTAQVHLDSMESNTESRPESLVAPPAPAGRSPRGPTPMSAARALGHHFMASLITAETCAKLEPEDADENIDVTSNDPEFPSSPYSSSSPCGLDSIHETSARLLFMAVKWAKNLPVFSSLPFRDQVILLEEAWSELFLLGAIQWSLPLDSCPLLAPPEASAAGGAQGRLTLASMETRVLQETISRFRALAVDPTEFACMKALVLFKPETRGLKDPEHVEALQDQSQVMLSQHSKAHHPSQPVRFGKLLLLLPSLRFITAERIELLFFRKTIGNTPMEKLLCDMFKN
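Test system: GST-NR2E3 and biotin-RetCOR proteins | Quantity: 1.35 nM GST-tagged NR2E3 final | Medium: Tris pH 7.5 | Also added: 7 nM biotin-RetCOR | Dosing: Compound at 4.8 µM, single dose | Timing: 5 h at 4 °C | Detection: Time-resolved FRET | Read-out basis: Percent inhibition | Benchmarks: Biotin wells as high control, 0.6% DMSO wells as low control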
NR2E3 ag-2 – NR2E3 agonists in two-hybrid cells, primary screen, cell-based, luminescence, CHO-S, Gal4-NCOR/VP16-NR2E3; Photoreceptor-specific nuclear receptor (Homo sapiens), Q9Y5X4; luciferase; inhibition of corepressor binding, % at 3.98 µM; 0.35% of 360,000 active;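 active = inhibition above the mean of all tested compounds plus 3 SD, cut at about 70% in these data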;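 also: 0% = DMSO with NR2E3 transfected cells and 100% = cells lacking NR2E3 construct; higher means lower luciferase signal from less NR2E3 corepressor binding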
Jurkat NFkB inh – inhibitors of induced NF-kB luciferase reporter, primary screen, TCR NF-kB activation inhibitor project, cell-based, luminescence, uHTS | 0.53% of 330,000 active | inhibition, % at 4 µM | Jurkat, PMA/ionomycin-induced NF-kB luciferase reporter; in the data active = inhibition above about 50%
Jurkat NFkB conf – PMA/ionomycin-induced NF-kB reporter inhibitors, Jurkat retest, confirmation, T-cell NF-kB inhibitor project, cell-based, luminescence, single concentration | AID 435020, 2010 | inhibition, % at 4 µM | 27% of 2,700 active | shares compounds with Jurkat NFkB inh | Jurkat NF-kB luciferase, 16 h;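 active = inhibition reaching about 45% at 4 µM in either replicate, limit read from the data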;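 also: plate controls were PMA/ionomycin stimulated DMSO wells for no effect and unstimulated DMSO wells for full effect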
* = called active by the depositor.

What do the screens show for `COC(=O)CCC(=O)NC(=S)Nc1sc(C)c(C)c1C(N)=O`?
aDG glyco up: 0; 697 NFkB inh: -41; MPTP block: 0; NR2E3 ag-1: 13; NR2E3 ag-2: 2; Jurkat NFkB inh: 65*; Jurkat NFkB conf: 50*

How did CC(C)(C)c1ccc(C(=O)NC(=S)Nc2nc3c(s2)CCCC3)cc1 do in these assays?
aDG glyco up: 1; 697 NFkB inh: -107; MPTP block: 2; NR2E3 ag-1: -2; NR2E3 ag-2: 43; Jurkat NFkB inh: -19

Results for Fc1ccccc1Cc1noc(CN2CCCC(CN3CCOCC3)C2)n1 (stereo not given) ?
aDG glyco up: 0; 697 NFkB inh: 10; MPTP block: 0; NR2E3 ag-1: -9; NR2E3 ag-2: -16; Jurkat NFkB inh: -5

What do the screens show for `Cc1ccc(CN2CCCCC2C(=O)Nc2ccc(Oc3cccnc3)cc2)o1` (stereo not given)?
aDG glyco up: 0; 697 NFkB inh: -20; MPTP block: -1; NR2E3 ag-1: 2; NR2E3 ag-2: -88; Jurkat NFkB inh: 69*; Jurkat NFkB conf: 6

How did COC(=O)c1cnc(Oc2ccc(NC(=O)NC(=O)c3c(OC)cccc3OC)cc2)cc1C(F)(F)F do in these assays?
aDG glyco up: 0; 697 NFkB inh: -77; MPTP block: 4; NR2E3 ag-1: 0; NR2E3 ag-2: -22; Jurkat NFkB inh: 66*; Jurkat NFkB conf: 60*

How did Cc1cccn2cc(-c3ccc(F)cc3)nc12 do in these assays?
aDG glyco up: 0; 697 NFkB inh: -198; MPTP block: 0; NR2E3 ag-1: -2; NR2E3 ag-2: -102; Jurkat NFkB inh: -167; Jurkat NFkB conf: -93

What do the screens show for `Cc1cccc(N(Cc2ccccc2)C(=O)c2cccc(S(=O)(=O)N3CC(C)OC(C)C3)c2)c1` (stereo not given)?
aDG glyco up: 0; 697 NFkB inh: -8; MPTP block: -1; NR2E3 ag-1: -3; NR2E3 ag-2: -1; Jurkat NFkB inh: 8

What do the screens show for `CCC(=O)Nc1cccc(C2=NN(c3ccccc3)C(c3ccc(OC)cc3)C2)c1` (stereo not given)?
aDG glyco up: 1; 697 NFkB inh: 12; MPTP block: 2; NR2E3 ag-1: 1; NR2E3 ag-2: 14; Jurkat NFkB inh: -2

What do the screens show for `Cc1ccc(S(=O)(=O)Nc2ccccc2-c2ccccc2)cc1`?
aDG glyco up: 0; 697 NFkB inh: -50; MPTP block: 1; NR2E3 ag-1: 0; NR2E3 ag-2: -54; Jurkat NFkB inh: 59*; Jurkat NFkB conf: 50*

Results for COCCNC(=O)C1(C)CCCN(C(=O)c2ccc(F)cc2Cl)C1 (stereo not given) ?
aDG glyco up: 0; MPTP block: 0; NR2E3 ag-2: -20

How did Brc1ccc(CNCc2cccs2)cc1 do in these assays?
aDG glyco up: 0; 697 NFkB inh: -21; MPTP block: 1; NR2E3 ag-1: -1; NR2E3 ag-2: -2; Jurkat NFkB inh: -10

Results for COc1ccccc1/C=N/NS(=O)(=O)c1ccccc1 ?
aDG glyco up: 0; 697 NFkB inh: -20; MPTP block: -1; NR2E3 ag-1: 2; NR2E3 ag-2: 10; Jurkat NFkB inh: 91*; Jurkat NFkB conf: 9

What do the screens show for `COc1cc(NC(=O)c2csc(N)n2)cc(C(=O)Nc2cccc(C(F)(F)F)c2)c1`?
aDG glyco up: 0; 697 NFkB inh: -33; MPTP block: -1; NR2E3 ag-1: -2; NR2E3 ag-2: -46; Jurkat NFkB inh: 64*; Jurkat NFkB conf: -1

Results for c1cnc(SCCOc2ccc3c(c2)CCC3)nc1 ?
aDG glyco up: 0; 697 NFkB inh: -200; MPTP block: -1; NR2E3 ag-1: 0; NR2E3 ag-2: -128; Jurkat NFkB inh: -176; Jurkat NFkB conf: -78
